From ChEMBL document CHEMBL1122372, “Synthesis of aminomethyl-substituted cyclic imide derivatives for evaluation as anticonvulsants” (J Med Chem, 1983)
Calls of active or inactive are those of the source. The calls are words filed in the database; no cut-off is given here.

How the values were obtained:
Mus musculus [1] = test: Tested for rotarod neurotoxicity, number of deaths from respiratory depression among four animals given a dose 600 mg/kg was reported
Mus musculus [2] = test: Tested for anti maximal electroshock activity at 0.5 hr at dose 100 mg/kg; ++=Compound is active at 100 mg/kg; type: functional, organism-based
Method in brief: (§1)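 Phase I screen in mice run by the NINCDS Antiepileptic Drug Development Program. Four mice per dose, scored 0.5 and 4 h after dosing, for prevention of tonic hindlimb extension following maximal electroshock. Doses were 30, 100, 300 or 600 mg/kg. Activity is the lowest dose protecting at least one of four animals, provided a second trial confirms it.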

Mus musculus [3] = test: Anti-pentylenetetrazole activity at 0.5 hr in mice […]; +=Compound is active at 300 mg/kg; type: functional, organism-based
Method in brief: (§2)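 Phase I screen in mice run by the NINCDS Antiepileptic Drug Development Program. Four mice per dose, scored 0.5 and 4 h after dosing, for protection against seizures induced by 85 mg/kg subcutaneous pentylenetetrazole. Dose levels were 30, 100, 300 and 600 mg/kg. Activity is the lowest dose at which at least one of four animals is protected, confirmed in a second trial.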

Mus musculus [4] = test: Tested for anti-pentylenetetrazole activity in mice at 4 h; - denotes inactive up to 600 mg/kg; type: functional, organism-based; set-up: dose 600 mg/kg
Method in brief: as §2

Mus musculus [5] = test: Tested for anti maximal electroshock activity at 4 h; - denotes inactive up to 600 mg/kg; type: functional, organism-based; set-up: dose 600 mg/kg
Method in brief: as §1

Mus musculus [6] = test: Tested for rotarod neurotoxicity, number of deaths from respiratory depression among four animals given a dose 600 mg/kg was reported; conditions: in vivo
Mus musculus [7] = species: Mus musculus; test: Effective dose against maximal electroshock seizures in mice, at 0.5 h; type: functional
Method in brief: (§3)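 Phase II quantification in mice by the NINCDS Anticonvulsant Drug Development Program. Median effective dose against maximal electroshock-induced seizures, measured at the time of peak effect, 0.5 h. The 95% confidence intervals come from probit analysis.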

Mus musculus [8] = test: Tested for anti maximal electroshock activity at 4 h; += Compound is active at 300 mg/kg; type: functional, organism-based; set-up: dose 300 mg/kg
Method in brief: as §1

Mus musculus [9] = test: Anti-pentylenetetrazole activity at 0.5 h; - denotes inactive up to 600 mg/kg; type: functional, organism-based; set-up: dose 600 mg/kg
Method in brief: as §2

[10] = Tested for rotarod neurotoxicity at dose 300 mg/kg; type: organism-based; set-up: dose 300 mg/kg; conditions: mouse, in vivo
Method in brief: (§4)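 Phase I rotarod neurotoxicity in mice, run by the NINCDS Antiepileptic Drug Development Program. Doses were 30, 100, 300 or 600 mg/kg. Deaths from respiratory depression were counted among four animals given 600 mg/kg.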

Mus musculus [11] = species: Mus musculus; test: (§5) Effective dose against maximal electroshock seizures in mice, at 0.5 hr; type: functional
Method in brief: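 Phase II quantification in mice under the NINCDS Antiepileptic Drug Development Program. Protection against maximal electroshock, scored as prevention of tonic hindlimb extension, was measured at the time of peak effect, 0.5 h after dosing. Median effective dose was derived by probit analysis with 95% confidence intervals.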

[12] = Tested for neurotoxicity in rotarod test; type: toxicity, organism-based; conditions: mouse, in vivo
Method in brief: as §4

Mus musculus [13] = test: Anti-pentylenetetrazole activity at 0.5 hr in mice […]; += Compound is active at 300 mg/kg; type: functional, organism-based
Method in brief: as §2

Mus musculus [14] = test: Tested for rotarod neurotoxicity, number of deaths from respiratory depression among four animals given a dose 600 mg/kg was reported; inactive; type: functional
Mus musculus [15] = test: Tested for anti maximal electroshock activity at 0.5 hr […]; += Compound is active at 300 mg/kg; type: functional, organism-based
Method in brief: as §1

Mus musculus [16] = test: Anti-pentylenetetrazole activity; - denotes inactive up to 600 mg/kg; type: functional, organism-based; set-up: dose 600 mg/kg
Method in brief: as §2

Mus musculus [17] = species: Mus musculus; test: as §5; type: functional; remark: listed apart in the source
Method in brief: as §3

[18] = Tested for Neurotoxicity in rotarod test; type: toxicity, organism-based; conditions: mouse, in vivo
Method in brief: as §4

Mus musculus [19] = test: Tested for rotarod neurotoxicity, number of deaths from respiratory depression among four animals given a dose 600 mg/kg was reported; type: organism-based; set-up: dose 600 mg/kg; conditions: in vivo

CC(=O)NCC1(C)CC(=O)N(Cc2ccccc2)C1=O (stereo not given)
NT (Mus musculus [1]): 0 | MES (Mus musculus [2]): active at 100 mg/kg | PTZ (Mus musculus [3]): active at 300 mg/kg | PTZ (Mus musculus [4]): Not toxic | MES (Mus musculus [5]): Not toxic

CC1(CN)CC(=O)N(Cc2ccccc2)C1=O (stereo not given)
NT (Mus musculus [6]): 2 | ED50 (Mus musculus [7]): 66.4 mg/kg | MES (Mus musculus [8]): active at 300 mg/kg | PTZ (Mus musculus [4]): Not toxic | PTZ (Mus musculus [9]): Not toxic | TD50 [10]: 228 mg/kg

CN1C(=O)CC(C)(c2ccccc2)C1=O (stereo not given) [METHSUXIMIDE]
ED50 (Mus musculus [11]): 76.3 mg/kg

CN1C(=O)CC(c2ccccc2)C1=O (stereo not given) [PHENSUXIMIDE]
ED50 (Mus musculus [11]): 112 mg/kg

Cl.NCC1CC(=O)N(Cc2ccccc2)C1=O (stereo not given)
NT (Mus musculus [6]): 4 | ED50 (Mus musculus [7]): 108 mg/kg | TD50 [12]: 268 mg/kg | PTZ (Mus musculus [4]): Not toxic | MES (Mus musculus [5]): Not toxic | PTZ (Mus musculus [9]): Not toxic

CC(=O)NCC1CC(=O)N(Cc2ccccc2)C1=O (stereo not given)
PTZ (Mus musculus [13]): active at 300 mg/kg | NT (Mus musculus [14]): 0 | PTZ (Mus musculus [4]): Not toxic | MES (Mus musculus [15]): active at 300 mg/kg | MES (Mus musculus [5]): Not toxic

O=C1CC(CNCc2ccccc2)C(=O)N1Cc1ccccc1 (stereo not given)
PTZ (Mus musculus [16]): Not toxic | PTZ (Mus musculus [4]): Not toxic | ED50 (Mus musculus [17]): 136 mg/kg | TD50 [18]: 267 mg/kg | MES (Mus musculus [5]): Not toxic | NT (Mus musculus [19]): 4
